ChEMBL document CHEMBL1649236, “The structure of the dizinc subclass B2 metallo-beta-lactamase CphA reveals that the second inhibitory zinc ion binds in the histidine site” (Antimicrob Agents Chemother, 2009)

Tests used:
[1] = compound: O=C(Cc1cccs1)N[C@@H]1C(=O)N2C(C(=O)O)=C(/C=C/c3ccc([N+](=O)[O-])cc3[N+](=O)[O-])CS[C@H]12; assay: (§1) Ratio of Kcat to Km for Aeromonas hydrophila metallo-betalactamase CphA expressed in Escherichia coli BL21(DE3) by spectrophotometric analysis in presence of < 0.4 uM zinc ions
Outline: (§2)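 Steady-state kinetics (kcat, Km, kcat/Km) at 30°C in 15 mM cacodylate pH 6.5, no added Zn2+ (free [Zn2+] < 0.4 µM), enzyme as the mono-zinc form (one Zn per molecule). Substrates imipenem, nitrocefin and CENTA. N233A mutant from E. coli BL21 (DE3) pLysS Star, purified to homogeneity, mass checked by ESI-MS. Standard errors below 10%.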

[2] = compound: O=C(Cc1cccs1)N[C@@H]1C(=O)N2C(C(=O)O)=C(CSc3ccc([N+](=O)[O-])c(C(=O)O)c3)CS[C@H]12; assay: as §1; outline: as §2
[3] = compound: C[C@@H](O)[C@H]1C(=O)N2C(C(=O)O)=C(SCCNC=N)C[C@H]12; assay: as §1; outline: as §2
[4] = compound: O=C(Cc1cccs1)N[C@@H]1C(=O)N2C(C(=O)O)=C(/C=C/c3ccc([N+](=O)[O-])cc3[N+](=O)[O-])CS[C@H]12; assay: (§3) Activity of Aeromonas hydrophila metallo-betalactamase CphA expressed in Escherichia coli BL21(DE3) by spectrophotometric analysis in presence of < 0.4 uM zinc ions; outline: as §2
[5] = compound: O=C(Cc1cccs1)N[C@@H]1C(=O)N2C(C(=O)O)=C(CSc3ccc([N+](=O)[O-])c(C(=O)O)c3)CS[C@H]12; assay: as §3; outline: as §2
[6] = compound: C[C@@H](O)[C@H]1C(=O)N2C(C(=O)O)=C(SCCNC=N)C[C@H]12; assay: as §3; outline: as §2

B1: Metallo-beta-lactamase type 2 (Aeromonas hydrophila), P26918 (protein)
chain: MMKGWMKCGLAGAVVLMASFWGGSVRAAGMSLTQVSGPVYVVEDNYYVQENSMVYFGAKGVTVVGATWTPDTARELHKLIKRVSRKPVLEVINTNYHTDRAGGNAYWKSIGAKVVSTRQTRDLMKSDWAEIVAFTRKGLPEYPDLPLVLPNVVHDGDFTLQEGKVRAFYAGPAHTPDGIFVYFPDEQVLYGNCILKEKLGNLSFADVKAYPQTLERLKAMKLPIKTVIGGHDSPLHGPELIDHYEALIKAAPQS
- kcat/Km [1]: 6 M⁻¹ s⁻¹
- kcat/Km [2]: Not Active
- kcat/Km [3]: 3.5e+06 M⁻¹ s⁻¹
- Km [4]: 1300 µM
- kcat [4]: 0.008 s⁻¹
- Km [5]: Not Active
- kcat [5]: Not Active
- Km [6]: 340 µM
- kcat [6]: 1200 s⁻¹
